High-throughput results from PubChem.
Shown are actives, neighbours in structure and some others; about 2.1% of the full set was active somewhere.
IEC-6 tox: cytotoxicity in IEC-6 intestinal epithelial cells, primary screen, cytotoxicity control for KLF5 inhibitor project, cell-based, luminescence. inhibition, % at 5 µM. AID 1825, 2009. IEC-6 cytotoxicity, luminescence viability. 290,000 tested, 0.78% active; in the data active = inhibition above about 22%;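 also: 0% = plate median of test compound wells and 100% = cytotoxic reference compound wells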
b-catenin transl: modulators of beta-catenin nuclear translocation, primary screen, imaging, HeLa cells, immunofluorescence, high-content | nuclear translocation activity, % at 5 µM | AID 1665, 2009 | 190,000 tested, 0.3% active;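 active = nuclear translocation activity above 50% at 5 µM, with a well cell count of 50 or more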;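 also: per-cell ratio of nuclear to cytoplasmic median beta-catenin stain intensity; plate controls were DMSO negative control for no effect and GSK-3 inhibitor IX positive control for full effect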
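assay system = human HeLa cells, endogenous beta-catenin | times = compound treatment 24 h, 37°C, 5% CO2 | detection = Anti-beta-catenin immunofluorescence on PFA-fixed, Triton-permeabilized cells, DAPI nuclei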
BaF3 parental: parental Ba/F3 cell viability inhibition, counter-screen for JAK2V617F inhibitor project, murine pro-B, CellTiter-Glo luminescence. CellTiter-Glo ATP luminescence. inhibition, % at 5.6 µM. 220,000 tested, 1.1% active. AID 1486, 2009;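 active = inhibition above a per-campaign cutoff, the mean inhibition of all tested compounds plus 3 SD, cut at about 27% in these data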;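 also: 0% = DMSO wells and 100% = JAK Inhibitor I control wells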
MT stabilizer: microtubule stabilizers in HeLa cells, primary screen, imaging, high-content imaging; 200,000 tested, 0.83% active; HeLa tubulin immunostaining HCS, 24 h; share of cells brighter than vehicle mean+2SD; AID 2205, 2009; % tubulin-high responders, % at 10 µM;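 active = plate Z-score above 3 for both tubulin-high and condensed-nucleus cell shares, with cell loss under 80%, at 10 µM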;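 also: anti alpha tubulin signal scored within the nucleus-defined area of each cell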
KLF5 inhibitor: KLF5 expression inhibitors, primary screen, DLD-1 cells, luminescence; DLD-1 KLF5 promoter-luciferase reporter; inhibition, % at 5 µM; 290,000 tested, 0.23% active;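 active = inhibition above a per-plate limit of that plate's mean compound inhibition plus 3 SD, cut at about 60% in these data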;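 also: 0% = DMSO wells and 100% = LY294002 at 200 µM; higher means less KLF5 promoter-driven luciferase light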
Ba/F3 V617F tox: reduced viability of JAK2V617F-dependent Ba/F3 cells, primary screen, JAK2V617F inhibitor project, cell-based, Ba/F3 EpoR-JAK2V617F, luminescence | ATP luminescence | inhibition, % at 5.6 µM | 220,000 tested, 1.1% active | AID 1446, 2008;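 active = inhibition above the campaign mean plus 3 SD over all tested compounds, cut at about 24% in these data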;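 also: cytokine-independent growth of Ba/F3 cells driven by EpoR plus mutant JAK2; 0% = DMSO-treated cells and 100% = JAK inhibitor I control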
An asterisk follows results filed as active; / = not tested or not shown.

SMILES	IEC-6 tox	b-catenin transl	BaF3 parental	MT stabilizer	KLF5 inhibitor	Ba/F3 V617F tox
CC(C)(C)c1ccc(/C=N/OCC(=O)NCc2ccc(F)cc2)cc1	2	/	2	12*	-30	-4
N=c1ccn(Cc2cccc(F)c2)cc1	-1	2	66*	/	16	71*
Cc1[nH][nH]c(=O)c1C(c1c(C)[nH][nH]c1=O)c1cn(Cc2ccccc2Cl)c2ccccc12	-1	18	2	25*	-2	1
COc1cccc(NC(=O)CCNS(=O)(=O)c2ccc3c(c2)CC(C)N3C(=O)C2CC2)c1 (configuration not stated)	14	/	/	/	7	/
CC(C)(C)c1ccc(Cn2c(=N)n(CC(O)c3ccco3)c3ccccc32)cc1 (configuration not stated)	-3	-1	17	9.5*	-45	23
CN1/C(=C\C(=O)COC(=O)CNC(=O)c2ccc3ccccc3c2)C(C)(C)c2ccccc21	-1	-1	34*	7	-3	22
COc1ccc(Cl)cc1NC(=S)N1CC(C)OC(C)C1 (configuration not stated)	-1	/	/	/	-6	/
Brc1cccc(-c2nnc3n2CCCCC3)c1	-1	-6	96*	3	-22	-2
Cc1cccnc1Sc1c([N+](=O)[O-])ncn1C	-2	1	4	2	-37	-1
C=CCN(CC(=O)NCC1CCCO1)C(=O)CCC(=O)Nc1cc(C)on1 (configuration not stated)	-1	-5	93*	3	-1	-4
O=[N+]([O-])c1ccc(/C=N/n2c(CO)nc3ccccc32)s1	7	2	3	10	4	2
Cc1cc(C)cc(OCc2nc3ncc(Br)cc3[nH]2)c1	10	/	-2	34*	-14	-1
CCSc1nc2sc3c(c2c(=O)n1C1CCCCC1)CCN(C)C3	/	1	/	/	/	/
CCCc1ccc(-c2cc(C(=O)N/N=C/c3ccc([N+](=O)[O-])o3)c3ccccc3n2)cc1	0	229*	10	35*	-104	1
O=C1CCC(=O)N1c1ccc(S(=O)(=O)Nc2cccc(Br)c2)cc1	3	/	/	/	-28	/
CCc1nnc(N/N=C/c2ccc(-c3ccc([N+](=O)[O-])cc3)o2)n1N	10	1	6	3	-16	1
COc1ccccc1-n1cnnc1SCC(=O)Nc1cc(C)on1	-6	1	5	17*	-17	-2
CCS(=O)(=O)c1ccc(OC)c(N=Nc2ccc(O)c3ncccc23)c1	-7	0	7	1	-10	2
COc1ccc(/C=C2\C(=O)NCC(=O)N2Cc2ccccc2)cc1	16	-2	3	32*	26	0
Cc1ccc(Nc2nc(-c3cccnc3)nc3ccccc23)cc1	19	0	30*	/	0	49*
CN(C)S(=O)(=O)c1ccccc1N=C=S	-6	-2	-2	/	-29	-2
Cc1ccc(NC(=S)NCCC2=CCCCC2)cc1	8	2	12	2	-45	7
Cc1cc(C[n+]2ncsc2N)c2ncccc2c1	0	0	-5	/	-1	-1
CC1(C)CC2(CCO1)OC(=O)CC2C(=O)Nc1ccccc1Cl (configuration not stated)	-2	0	90*	3	2	3
N#CC1=C(N)Oc2c(ccc3ccccc23)C1c1cccs1 (configuration not stated)	2	131*	5	20*	-38	0
SMILES	IEC-6 tox	b-catenin transl	BaF3 parental	MT stabilizer	KLF5 inhibitor	Ba/F3 V617F tox
CCOc1ccc(NS(=O)(=O)c2ccc(OCC)c3ncccc23)cc1	3	-1	4	44*	13	0
CCCCCCCCCCCCCCCC[n+]1cccc(C(=O)N(CC)CC)c1	2	5	62*	27	-4	59*
COc1ccc(C(=O)Nc2ccc(N3CCN(C(=O)c4ccccc4)CC3)cc2)cc1[N+](=O)[O-]	1	-1	15	3	-44	8
Cc1nn(C2CCS(=O)(=O)C2)c(Cl)c1/C=C/C(=O)OCC(=O)c1cc(C)n(-c2ccc(F)cc2)c1C (configuration not stated)	6	/	6	4	10	1
COC(=O)c1sc2ccccc2c1-n1cccc1C(=O)C(=O)Nc1ccc(C)cc1	-3	/	0	32*	-14	-1
CC(=O)Nc1ccc(C(=O)Nc2nc(-c3ccccn3)cs2)cc1	4	0	11	4	-30	2
CSc1ccc(C(=O)C2CCCN(Cc3ccc(N4CCNC4=O)cc3)C2)cc1 (configuration not stated)	2	7	3	14*	-44	1
COc1ccc2c(c1)C=C(CN1CCC(CO)(CCc3ccccc3)CC1)CO2	-4	0	4	2	9	-3
Cc1cc(C(=O)COc2cccnc2[N+](=O)[O-])c(C)n1Cc1cccs1	-8	-6	2	4	-22	1
O=C1N/C(=C\c2nc3ccccc3s2)c2ccccc21	13	-4	-1	/	-80	-1
COc1ccc(N=Nc2ccc(O)c3ncccc23)cc1	10	6	4	/	-13	-3
COc1ccc(/C=C/c2c(-c3ccc(OC)cc3)oc3ccc(-c4ccc(OC)cc4)cc23)cc1	4	/	/	/	-4	/
Cc1cc(C)c2nc(/N=C(\N)NC(=O)c3ccccc3)nc(C)c2c1	-1	2	-7	/	-17	1
O=C(Nc1ccccc1)c1cccc(N2C(=O)C3C4C=CC(C5CC45)C3C2=O)c1 (configuration not stated)	2	/	/	/	-33	/
O=C1CCN(S(=O)(=O)c2ccccc2)CCN1CCOCc1ccc(F)cc1	/	70*	/	/	/	/
CCN(CC)C1=CC(=[N+]2CCCC2)CC(C)(C)C1	6	-4	63*	4	-15	74*
CC(=O)N1N=C(c2ccccc2)CC1c1ccc2c(c1)OCO2 (configuration not stated)	-1	/	/	/	-30	/
CCOC(=O)c1c(C)c(C(=O)Nc2cc(OC)ccc2OC)c(C)n1CC	-1	3	2	25*	10	-2
CCn1c(C2CCN(Cc3ccccc3)CC2)n[nH]c1=S	-4	-1	3	2	-18	-3
O=c1c2[nH]c3ccc(F)cc3c2nc2n1CCCS2	9	1	-2	3	-6	1
COCn1c(-c2ccc(OC)cc2)nc2ccccc21	4	3	6	4	-97	2
CCSc1nsc(NC(=O)Nc2ccccc2F)n1	-3	/	/	/	-155	/
CN=C(c1ccc([N+](=O)[O-])cc1)N1CCCCC1	-5	-2	5	3	11	1
